# From ChEMBL document CHEMBL1152982, “Synthetic analogue of rocaglaol displays a potent and selective cytotoxicity in cancer cells: involvement of apoptosis inducing factor and caspase-12” (J Med Chem, 2009)
# Active and inactive are the calls of the source. No cut-off for these calls is given here. Residues, ends and D or L forms follow the SMILES beside them. *: point of attachment. Cbz = O=C(OCc1ccccc1)*; CH2F = FC*
# Key:
# [1] = system: HL-60; test: Inhibition of chymotrypsin-like activity of proteasome in human HL60 cells at 100 nM
# Method in brief: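 Lysates of HL60 cells treated with compound; chymotrypsin-like proteasome activity of the lysate measured in vitro.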
# [2] = system: KB; test: Cytotoxicity against human KB cells after 72 hrs by MTS assay; format: functional, cell-based
# Method in brief: (§1)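 Human cancer lines treated for 72 h and proliferation/viability read by MTS assay; dose-response curves in duplicate with IC50 taken from the curves; MCF7R is the P-gp (MDR1)-expressing resistant line.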
# [3] = system: MCF7; test: Cytotoxicity against human MCF7 cells after 72 hrs by MTS assay; format: functional, cell-based; method in brief: as §1
# [4] = system: MCF7; test: Cytotoxicity against human MCF7 cells expressing P-glycoprotein after 72 hrs by MTS assay; format: functional, cell-based; method in brief: as §1
# [5] = system: HCT-116; test: Cytotoxicity against human HCT116 cells after 72 hrs by MTS assay; format: functional, cell-based; details: HCT-116, 72 h; method in brief: as §1
# [6] = system: HCT-15; test: Cytotoxicity against human HCT15 cells after 72 hrs by MTS assay; format: functional, cell-based; method in brief: as §1
# [7] = system: HL-60; test: Cytotoxicity against human HL60 cells after 72 hrs by MTS assay; format: functional, cell-based; details: HL-60, 72 h
# Method in brief: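 HL60 cells exposed to compound for 72 h; proliferation/viability read by MTS assay. IC50 taken from dose-response curves run in duplicate.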
# [8] = target: ATP-dependent translocase ABCB1 (Homo sapiens, UniProt P08183); test: Inhibition of P-glycoprotein expressing human MCF7 cells assessed as change in rhodamine 123 efflux at 0.1 to 1 uM; format: cell-based
# Sequence of ATP-dependent translocase ABCB1 (P08183 whole entry): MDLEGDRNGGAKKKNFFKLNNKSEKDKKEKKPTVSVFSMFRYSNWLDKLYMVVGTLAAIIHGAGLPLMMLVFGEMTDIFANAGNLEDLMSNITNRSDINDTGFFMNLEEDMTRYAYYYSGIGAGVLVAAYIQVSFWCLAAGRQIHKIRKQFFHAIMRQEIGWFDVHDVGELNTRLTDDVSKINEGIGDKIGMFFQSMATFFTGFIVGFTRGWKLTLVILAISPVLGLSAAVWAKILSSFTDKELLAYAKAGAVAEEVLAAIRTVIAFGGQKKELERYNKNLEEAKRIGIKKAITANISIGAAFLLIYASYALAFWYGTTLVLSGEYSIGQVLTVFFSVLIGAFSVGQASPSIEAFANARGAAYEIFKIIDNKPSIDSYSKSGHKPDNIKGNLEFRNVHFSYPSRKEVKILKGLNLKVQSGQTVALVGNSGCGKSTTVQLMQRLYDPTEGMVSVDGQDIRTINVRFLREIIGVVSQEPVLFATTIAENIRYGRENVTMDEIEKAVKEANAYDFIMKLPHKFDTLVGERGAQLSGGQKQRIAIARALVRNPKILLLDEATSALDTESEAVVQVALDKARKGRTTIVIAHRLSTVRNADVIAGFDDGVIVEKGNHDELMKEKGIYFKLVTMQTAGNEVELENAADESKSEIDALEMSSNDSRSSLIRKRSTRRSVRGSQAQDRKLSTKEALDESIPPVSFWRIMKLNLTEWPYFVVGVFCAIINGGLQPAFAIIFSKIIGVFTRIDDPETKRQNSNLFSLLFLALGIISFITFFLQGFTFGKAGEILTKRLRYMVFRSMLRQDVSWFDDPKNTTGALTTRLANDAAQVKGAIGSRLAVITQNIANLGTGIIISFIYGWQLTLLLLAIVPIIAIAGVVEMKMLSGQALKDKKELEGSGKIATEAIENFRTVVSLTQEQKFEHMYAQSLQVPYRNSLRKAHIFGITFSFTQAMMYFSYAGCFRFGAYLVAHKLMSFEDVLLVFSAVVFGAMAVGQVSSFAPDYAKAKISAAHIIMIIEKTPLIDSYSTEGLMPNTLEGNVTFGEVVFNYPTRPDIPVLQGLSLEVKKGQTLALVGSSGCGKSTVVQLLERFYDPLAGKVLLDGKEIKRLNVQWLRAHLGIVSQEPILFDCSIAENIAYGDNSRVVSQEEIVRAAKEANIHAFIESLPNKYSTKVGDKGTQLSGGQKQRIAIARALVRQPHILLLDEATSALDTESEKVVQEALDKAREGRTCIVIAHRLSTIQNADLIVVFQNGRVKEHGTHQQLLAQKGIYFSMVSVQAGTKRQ
# [9] = system: HepG2; test: Cytotoxicity against human HepG2 cells after 72 hrs by MTS assay; format: functional, cell-based; method in brief: as §1
# [10] = system: HL-60; test: Cytotoxicity against human HL60 cells; format: functional, cell-based
# [11] = system: H9c2; test: Induction of apoptosis in rat H9c2 cells at 1 uM after 24 hrs by FACS analysis; format: cell-based; details: h9c2, 24 h
# Method in brief: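 Rat H9c2 cardiomyoblasts treated 24 h with compound or vehicle. Cells labeled with annexin V and propidium iodide and analyzed by FACS for apoptosis.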
# [12] = system: HL-60; test: Cell cycle arrest in human HL60 cells assessed as accumulation of cells in G2/M phase at 20 nM after 48 hrs by FACS analysis; format: functional, cell-based
# Method in brief: (§2)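 HL60 cells treated for 48 h; vehicle control 1% DMSO, doxorubicin as positive control. Propidium iodide staining, DNA content by flow cytometry giving cell-cycle distribution (G2/M, G0-G1 peaks); n = 4, each sample in duplicate.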
# [13] = system: HL-60; test: Induction of apoptosis in human HL60 cells assessed as increase in caspase 3/7-mediated at 1 uM after 48 hrs measured by spectroscopy; format: functional
# Method in brief: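 HL60 cells treated 48 h. Whole-cell extracts tested for cleavage of the caspase-3 substrate DEVD-AMC, with fluorescence release read spectroscopically. Rates taken from the slope of the linear time course and expressed as fold-activation over the DMSO-treated control.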
# [14] = system: HL-60; test: Cell cycle arrest in human HL60 cells assessed as increase in G0/G1 peak at 200 nM after 48 hrs by FACS analysis; format: functional, cell-based; method in brief: as §2
# [15] = Drug localization in endoplasmic reticulum of human HeLa cells after 2 hrs by ER tracker; format: ADME, cell-based
# Method in brief: (§3)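 Live HeLa cells incubated with 50 μM fluorescent probe for 2 h, then 15 min with 1 μM organelle dye: Mito-Tracker Red (mitochondria), ER-tracker red (endoplasmic reticulum), or BODIPY 558/568 brefeldin A (ER plus Golgi). Localization judged by overlap of probe and dye signals in merged confocal images.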
# [16] = Drug localization in golgi apparatus of human HeLa cells after 2 hrs by Brefeldin tracker; format: ADME, cell-based; method in brief: as §3
# [17] = Drug localization in mitochondria of human HeLa cells after 2 hrs by Mito-Tracker Red dye
# [18] = Inhibition of cap-dependent […] of firefly luciferase in mouse Krebs2 cell extract; format: functional, cell-free
# [19] = system: HepG2; test: Enhancement of doxorubicin-induced cytotoxicity against human HepG2 cells after 72 hrs by MTS assay; format: functional, cell-based
# Method in brief: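 HepG2 cells given the test agent alone or together with 150 nM doxorubicin for 72 h; proliferation by MTS assay; duplicate experiments, n = 3.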
# [20] = system: H9c2; test: Induction of apoptosis in rat H9c2 cells at 0.5 to 50 nM after 24 hrs by FACS analysis; format: cell-based; details: h9c2, 24 h, 0.05 µM
# Method in brief: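 Rat H9c2 cardiomyoblasts treated 24 h (0.5-50 nM) or 24, 48 and 72 h (20 nM) versus vehicle; annexin V plus propidium iodide labeling and FACS for apoptosis; viability in parallel by MTS; doxorubicin 1 μM as positive control.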
# [21] = system: HL-60; test: Cell cycle arrest in human HL60 cells assessed as accumulation of cells in G2/M phase at 200 nM after 48 hrs by FACS analysis; format: functional, cell-based; method in brief: as §2
# [22] = system: HL-60; test: Cell cycle arrest in human HL60 cells assessed as increase in G0/G1 peak at 20 nM after 48 hrs by FACS analysis; format: functional, cell-based; method in brief: as §2
# [23] = system: HL-60; test: Induction of apoptosis in human HL60 cells assessed as caspase 3/7-mediated DEVD-AMC substrate cleavage at 1 to 1000 nM after 48 hrs by spectroscopy; format: functional, cell-based
# Method in brief: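 HL60 cells treated 48 h, doxorubicin as positive control; whole-cell extracts incubated with DEVD-AMC, fluorescence release followed over time; rate from slope of linear phase, expressed as fold-activation over DMSO-treated control.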
# [24] = system: HL-60; test: Antiproliferative activity against human HL60 cells at 50 nM in presence of caspase inhibitor Z-VAD-FMK; format: functional, cell-based
# Method in brief: (§4)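 HL60 cells exposed for 72 h, with or without co-treatment with Z-VAD-FMK (50 μM), necrostatin-1 (50 μM) or 3-methyladenine (2 mM). Antiproliferative effect was compared against vehicle.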
# [25] = system: HL-60; test: Antiproliferative activity against human HL60 cells at 50 nM in presence of […] inhibitor necrostatin 1; format: functional, cell-based; method in brief: as §4
# [26] = system: HL-60; test: Antiproliferative activity against human HL60 cells at 50 nM in presence of […] inhibitor 3-methyladenine; format: functional, cell-based; method in brief: as §4
# [27] = system: HL-60; test: Inhibition of proteasome activity in human HL60 cells at 20 to 200 nM; format: subcellular
# Method in brief: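 Lysates of HL60 cells incubated with compound; in vitro chymotrypsin-like and trypsin-like proteasome activities measured with fluorogenic AMC substrates (LLVY-AMC, RLR-AMC).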
# [28] = Drug localization in mitochondria of human HeLa cells at 50 uM after 2 hrs by Mito-Tracker Red dye; format: ADME; method in brief: as §3
# [29] = Drug localization in endoplasmic reticulum of human HeLa cells at 50 uM after 2 hrs by ER tracker; format: ADME, cell-based; method in brief: as §3
# [30] = system: HeLa; test: Binding affinity to eIF4A in human HeLa cell extract by agarose pulldown assay; format: cell-free
# [31] = Homo sapiens, MCF7, 72 h, read-out: IC50
# [32] = Homo sapiens, HCT-15, 72 h, read-out: IC50
# [33] = Homo sapiens, HepG2, 72 h, read-out: IC50
smiles,measurement,setting,value
CC(C)C[C@H](NC(=O)[C@H](Cc1ccccc1)NC(=O)c1cnccn1)B(O)O,Activity,[1],Active
COc1ccc([C@@H]2C[C@@H](O)[C@@]3(O)c4c(OC)cc(OC)cc4O[C@@]23c2ccccc2)cc1,IC50,[2],> 10000 nM
same,IC50,[3]; mcf7,Not Active
same,IC50,[4]; [31],> 10000 nM
same,IC50,[5],> 10000 nM
same,IC50,[6]; hct-15,Not Active
same,IC50,[7],> 10000 nM
same,Activity,[8],Not Active
same,IC50,[9]; hepg2,Not Active
COC(=O)C[C@H](NC(=O)[C@H](C)NC(=O)[C@@H](NC(=O)[C@H](C)NC(=O)OCc1ccccc1)[C@@H](C)O)C(=O)CF (Cbz-ATAD(OMe)-CH2F),Activity,[10],Active
COc1cccc2c1C(=O)c1c(O)c3c(c(O)c1C2=O)C[C@@](O)(C(=O)CO)C[C@@H]3O[C@H]1C[C@H](N)[C@H](O)[C@H](C)O1 [DOXORUBICIN],IC50,[2],1 nM
same,IC50,[3]; [31],12 nM
same,IC50,[4]; [31],58 nM
same,IC50,[5],6 nM
same,IC50,[6]; [32],81 nM
same,IC50,[7],13 nM
same,fold change (FC),[11],3
same,IC50,[9]; [33],240 nM
same,Activity,[12],Active
same,fold change (FC),[13],14
CC(=O)NCCOCCOCCNC(=O)Cc1cc(=O)oc2cc(N(C)C)ccc12,Activity,[14],inactive
same,Activity,[15],Not Active
same,Activity,[16],Not Active
same,Activity,[17],Not Active
COC(=O)[C@H]1[C@@H](OC=O)[C@@]2(O)c3c(OC)cc(OC)cc3O[C@@]2(c2ccc(OC)cc2)[C@@H]1c1ccccc1,IC50,[18],3000 nM
CC[C@]1(O)C[C@@H]2CN(CCc3c([nH]c4ccccc34)[C@@](C(=O)OC)(c3cc4c(cc3OC)N(C)[C@H]3[C@@](O)(C(=O)OC)[C@H](OC(C)=O)[C@]5(CC)C=CCN6CC[C@]43[C@@H]65)C2)C1 [VINBLASTINE],IC50,[2],0.8 nM
same,IC50,[3]; [31],4.6 nM
same,IC50,[4]; mcf7,Not Active
same,IC50,[5],1.3 nM
same,IC50,[6]; [32],10 nM
same,IC50,[7],1 nM
same,IC50,[9]; hepg2,Not Active
COc1ccc([C@@]23Oc4cc(OC)cc(OC)c4[C@]2(O)[C@H](O)C[C@H]3c2ccccc2)cc1 (racemic) [ROCAGLAOL],IC50,[2],2 nM
same,IC50,[3]; [31],4 nM
same,IC50,[4]; [31],4 nM
same,IC50,[5],6 nM
same,IC50,[6]; [32],6 nM
same,IC50,[7],3 nM
same,Activity,[8],Not Active
same,Activity,[19],Active
same,Activity,[20],Not Active
same,IC50,[9]; [33],70 nM
same,Activity,[21],Active
same,Activity,[12],Active
same,Activity,[14],Active
same,Activity,[22],Active
same,Activity,[23],inactive
same,Activity,[24],inactive
same,Activity,[25],inactive
same,Activity,[26],inactive
same,Activity,[27],inactive
COc1ccc2c(c1)O[C@@]1(c3ccc(Br)cc3)[C@H](c3ccccc3)[C@@H](C(=O)NCCOCCOCCNC(=O)Cc3cc(=O)oc4cc(N(C)C)ccc34)[C@@H](O)[C@@]21O,IC50,[7],130 nM
same,Activity,[28],Not Active
same,Activity,[29],Active
COc1cc(OC)c2c(c1)O[C@@]1(c3ccccc3)[C@H](c3ccccc3)C[C@@H](O)[C@@]21O,IC50,[2],2500 nM
same,IC50,[3]; [31],10000 nM
same,IC50,[4]; [31],10000 nM
same,IC50,[5],6000 nM
same,IC50,[6]; [32],8000 nM
same,IC50,[7],6000 nM
same,Activity,[8],Not Active
same,IC50,[9]; [33],> 10000 nM
CC(=O)O[C@@]12CO[C@@H]1C[C@H](O)[C@@]1(C)C(=O)[C@H](O)C3=C(C)[C@@H](OC(=O)[C@H](O)[C@@H](NC(=O)OC(C)(C)C)c4ccccc4)C[C@@](O)([C@@H](OC(=O)c4ccccc4)[C@H]21)C3(C)C.O.O.O [DOCETAXEL],IC50,[2],0.2 nM
same,IC50,[3]; mcf7,Not Active
same,IC50,[4]; mcf7,Not Active
same,IC50,[5],0.5 nM
same,IC50,[6]; [32],13 nM
same,IC50,[7],0.5 nM
same,IC50,[9]; hepg2,Not Active
COC(=O)[C@H]1[C@@H](O)[C@@]2(O)c3c(OC)cc(O[C@@H]4O[C@@H]([C@H](O)CO)CO[C@H]4OC)cc3O[C@@]2(c2ccc(OC)cc2)[C@@H]1c1ccccc1 [SILVESTROL],IC50,[18],300 nM
CC[C@@]1(O)C(=O)OCc2c1cc1n(c2=O)Cc2cc3ccccc3nc2-1 [CAMPTOTHECIN],IC50,[2],38 nM
same,IC50,[3]; [31],10 nM
same,IC50,[4]; [31],3 nM
same,IC50,[5],2 nM
same,IC50,[6]; [32],3 nM
same,IC50,[7],6 nM
same,IC50,[9]; [33],455 nM
COc1cc(OC)c2c(c1)O[C@@]1(c3ccc(Br)cc3)[C@H](c3ccccc3)[C@@H](C(=O)NCCOCCOCCOCCOCCOCCOCN)[C@@H](O)[C@@]21O,Activity,[30],inactive
